Experimental findings from publication PMC11956031 (RSC Medicinal Chemistry, 2025) are described below.

Test [1] concerns 2008 (ovarian) cancer cells. The test is described as follows: MTT cytotoxicity, 2008 cells, 72 h. Particulars: read-out: IC50 2008, 72 h incubation. The test is classed as cell-based, human. A digest of the protocol:
(§1)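 Cells kept in log phase at 37 °C, 5% CO2, 10% FCS, 2 mM L-glutamine; RPMI-1640 for HCT-15, PSN-1, NTERA-2, 2008 and C13*; DMEM for MDA-MB-231 and HEK293; F-12 HAM's for CHO. C13* selected from 2008 with low-dose cisplatin. 72 h exposure, 0.5% final DMSO. IC50 at 570 nm vs untreated by 4-PL. RF = C13*/2008 IC50; panel average of IC50s.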

In test [2] the test system is 2008 cancer cell spheroids. Nature of the test: 3D spheroids APH assay, 2008. Particulars: read-out: IC50 3D spheroids 2008, 72 h incubation. In kind it is cell-based, human. The method in brief:
(§2)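 2.5 × 10^3 2008 or NTERA-2 cells per well grown as spheroids in phenol red-free F-12 HAM's with 10% FCS and 20% methyl cellulose stock. Treated 72 h; DMSO stocks, 0.5% final DMSO; cisplatin from 0.9% NaCl. Viability by modified acid phosphatase assay. IC50 from 405 nm absorbance vs untreated, 4-PL fit.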

The test system of test [3] is HCT-15 (colorectal) cancer cells. Nature of the test: MTT cytotoxicity, HCT-15 cells, 72 h. The test is classed as cell-based, human. Particulars: read-out: IC50 HCT-15, 72 h incubation. A digest of the protocol:
as §1

Test [4] deals with NTERA-2 (embryonal) cancer cells. Nature of the test: MTT cytotoxicity, NTERA-2 cells, 72 h. In kind it is cell-based, human. Particulars: read-out: IC50 NTERA-2, 72 h incubation. A digest of the protocol: as §1
The subject of test [5] is MDA-MB-231 (breast) cancer cells. The test is described as follows: MTT cytotoxicity, MDA-MB-231 cells, 72 h. The test is classed as cell-based, human. Particulars: read-out: IC50 MDA-MB-231, 72 h incubation. The method in brief: as §1
Test [6] deals with Chinese hamster ovary (CHO) cells. The test is described as follows: MTT cytotoxicity, non-tumor CHO cells. In kind it is cell-based. Particulars: read-out: IC50 CHO, 72 h incubation. The method in brief:
as §1

Test [7] relates to PSN-1 (pancreatic) cancer cells. The test is described as follows: MTT cytotoxicity, PSN-1 cells, 72 h. The test is classed as cell-based, human. Particulars: read-out: IC50 PSN-1, 72 h incubation. A digest of the protocol:
as §1

Test [8] deals with NTERA-2 cancer cell spheroids. The test is described as follows: 3D spheroids APH assay, NTERA-2. In kind it is cell-based, human. Particulars: read-out: IC50 3D spheroids NTERA-2, 72 h incubation. A digest of the protocol:
as §2

Test [9] deals with C13* cancer cells (ovarian, resistant to cisplatin). The test is described as follows: MTT cytotoxicity, cisplatin-resistant C13* cells, 72 h. In kind it is cell-based, human. A digest of the protocol: as §1
Test [10] has as its system human embryonic kidney (HEK-293) cells. Nature of the test: MTT cytotoxicity, non-tumor HEK-293 cells. The test is classed as cell-based. Particulars: read-out: IC50 HEK-293, 72 h incubation. A digest of the protocol:
as §1

For orientation: IC50 means the point on the concentration scale where inhibition reaches its midpoint. Turning to `N.N.[Cl][Pt][Cl]` [Cisplatin, cisplatin], the IC50 in [1] was found to be 2 ± 1 µM; in [2], 13.9 ± 0.8 µM; in test [3], 14 ± 2 µM; in test [4] it was 15 ± 3 µM; in test [5] it was 22 ± 4 µM; in test [6], 29 ± 3 µM. Besides, the IC50 in [7] was 12 ± 3 µM; in test [8] it was 50 ± 5 µM; in test [9] (read-out: IC50 C13*, 72 h incubation, MTT, cisplatin-resistant cells) it was 25 ± 2 µM; in test [10] it was 14 ± 3 µM. In test [9] (in brackets, ratio IC50 resistant C13* / sensitive 2008 cells), the “resistance factor (RF)” value turned out to be 11.7.
